# Key:
# Calf thymus DNA [1] = assay: Binding affinity to calf thymus DNA assessed as change in entropy at temperature of 298 K by Van't Hoff plot analysis; format: nucleic-acid assay; settings: Bos taurus
# Calf thymus DNA [2] = assay: Binding affinity to calf thymus DNA assessed as change in enthalpy at temperature of 298 K by Van't Hoff plot analysis; format: nucleic-acid assay; settings: Bos taurus
# Calf thymus DNA [3] = assay: Binding affinity to calf thymus DNA assessed as fluorescence quenching intensity at 5 uM at temperature of 318 K by fluorescence spectroscopic method relative to control; format: nucleic-acid assay; settings: Bos taurus
# Calf thymus DNA [4] = assay: Binding affinity to calf thymus DNA assessed as binding constant at temperature of 318 K by Stern-Volmer quenching plot based fluorescence spectroscopic method; format: nucleic-acid assay; settings: Bos taurus
# Calf thymus DNA [5] = assay: Binding affinity to calf thymus DNA assessed as binding constant at temperature of 308 K by Stern-Volmer quenching plot based fluorescence spectroscopic method; format: nucleic-acid assay; settings: Bos taurus
# Calf thymus DNA [6] = assay: Binding affinity to calf thymus DNA assessed as quenching constant at temperature of 308 K by fluorescence spectroscopic method; format: nucleic-acid assay; settings: Bos taurus
# Calf thymus DNA [7] = assay: Binding affinity to calf thymus DNA assessed as DNA intercalation by measuring Stem-Volmer quenching constant at temperature of 318 K by fluorescence spectroscopic method; format: nucleic-acid assay; settings: Bos taurus
# MDA-MB-231 = assay: Antiproliferative activity against human MDA-MB-231 cells assessed as cell growth inhibition by measuring lethal concentration incubated for 48 hrs by sulforhodamine B assay; format: functional; settings: read-out: LC50 (the source's name)
# RXF 393 [8] = assay: Antiproliferative activity against human RXF 393 cells assessed as cell growth inhibition by measuring lethal concentration incubated for 48 hrs by sulforhodamine B assay; format: functional; settings: read-out: LC50 (the source's name)
# UACC-257 = assay: Antiproliferative activity against human UACC-257 cells assessed as cell growth inhibition by measuring lethal concentration incubated for 48 hrs by sulforhodamine B assay; format: functional; settings: read-out: LC50 (the source's name)
# Procedure, shortened: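 NCI-60 five-dose screen (10^-4 to 10^-8 M, 10-fold dilutions; DMSO stocks). Cells in RPMI 1640 with 5% FBS and 2 mM L-glutamine, preincubated 24 h, then exposed 48 h at 37 °C, 5% CO2. Fixed with cold TCA, stained with 0.4% SRB, absorbance read at 515 nm. Time-zero plates used as reference. LC50 taken from [(Ti-Tz)/Tz]×100 […].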
# SK-MEL-5 = assay: Antiproliferative activity against human SK-MEL-5 cells assessed as cell growth inhibition by measuring lethal concentration incubated for 48 hrs by sulforhodamine B assay; format: functional; settings: read-out: LC50 (the source's name)
# LOX IMVI [9] = assay: Antiproliferative activity against human LOX IMVI cells assessed as cell growth inhibition by measuring lethal concentration incubated for 48 hrs by sulforhodamine B assay; format: functional; settings: read-out: LC50 (the source's name)
# SF-539 = assay: Antiproliferative activity against human SF-539 cells assessed as cell growth inhibition by measuring lethal concentration incubated for 48 hrs by sulforhodamine B assay; format: functional; settings: read-out: LC50 (the source's name)
# HCT-116 = assay: Antiproliferative activity against human HCT-116 cells assessed as cell growth inhibition by measuring lethal concentration incubated for 48 hrs by sulforhodamine B assay; format: functional; settings: read-out: LC50 (the source's name)
# T47D = assay: Growth inhibition against human T47D cells assessed as total growth inhibitory concentration incubated for 48 hrs by sulforhodamine B assay; format: functional
# SK-OV-3 = assay: Growth inhibition against human SK-OV-3 cells assessed as total growth inhibitory concentration incubated for 48 hrs by sulforhodamine B assay; format: functional
# UACC-62 = assay: Growth inhibition against human UACC-62 cells assessed as total growth inhibitory concentration incubated for 48 hrs by sulforhodamine B assay; format: functional
# MDA-MB-435 = assay: Growth inhibition against human MDA-MB-435 cells assessed as total growth inhibitory concentration incubated for 48 hrs by sulforhodamine B assay; format: functional
# Malme-3M = assay: Growth inhibition against human Malme-3M cells assessed as total growth inhibitory concentration incubated for 48 hrs by sulforhodamine B assay; format: functional
# LOX IMVI [10] = assay: Growth inhibition against human LOX IMVI cells assessed as total growth inhibitory concentration incubated for 48 hrs by sulforhodamine B assay; format: functional
# U-251 [11] = assay: Growth inhibition against human U-251 cells assessed as total growth inhibitory concentration incubated for 48 hrs by sulforhodamine B assay; format: functional
# SW-620 [12] = assay: Growth inhibition against human SW620 cells assessed as total growth inhibitory concentration incubated for 48 hrs by sulforhodamine B assay; format: functional
# EKVX = assay: Growth inhibition against human EKVX cells assessed as total growth inhibitory concentration incubated for 48 hrs by sulforhodamine B assay; format: functional
# K562 [13] = assay: Growth inhibition against human K562 cells assessed as total growth inhibitory concentration incubated for 48 hrs by sulforhodamine B assay; format: functional
# K562 [14] = assay: Growth inhibition against human K562 cells incubated for 48 hrs by sulforhodamine B assay; format: functional
# MOLT-4 = assay: Antiproliferative activity against human MOLT-4 cells assessed as cell growth at 0.00001 M incubated for 48 hrs by SRB assay relative to control; format: functional; settings: read-out: Activity
# SW-620 [15] = assay: Antiproliferative activity against human SW620 cells assessed as cell growth at 0.00001 M incubated for 48 hrs by SRB assay relative to control; format: functional; settings: read-out: Activity
# K562 [16] = assay: Antiproliferative activity against human K562 cells assessed as cell growth at 0.0001 M incubated for 48 hrs by SRB assay relative to control; format: functional; settings: read-out: Activity
# U-251 [17] = assay: Antiproliferative activity against human U-251 cells assessed as cell growth at 0.0001 M incubated for 48 hrs by SRB assay relative to control; format: functional; settings: read-out: Activity
# RXF 393 [18] = assay: Growth inhibition against human RXF 393 cells assessed as total growth inhibitory concentration incubated for 48 hrs by sulforhodamine B assay; format: functional
# 786-0 = assay: Growth inhibition against human 786-0 cells assessed as total growth inhibitory concentration incubated for 48 hrs by sulforhodamine B assay; format: functional
# NCI/ADR-RES = assay: Growth inhibition against human NCI/ADR-RES cells assessed as total growth inhibitory concentration incubated for 48 hrs by sulforhodamine B assay; format: functional
# SF-295 = assay: Growth inhibition against human SF-295 cells assessed as total growth inhibitory concentration incubated for 48 hrs by sulforhodamine B assay; format: functional
compound,measurement,setting,value
COc1ccc(-c2cn3ccnc3c(-c3ccc4ncn(C5CCCCC5)c4c3)n2)cc1,deltaS,Calf thymus DNA [1],-206 cal/mol/K
same,deltaH,Calf thymus DNA [2],-69.3 kcal/mol
same,Activity,Calf thymus DNA [3],60%
same,Kb,Calf thymus DNA [4],0.02 10^4/M
same,Kb,Calf thymus DNA [5],4.57 10^4/M
same,Kq,Calf thymus DNA [6],1.68 10^12/M/s
same,KSV,Calf thymus DNA [7],0.73 10^4/M
same,CC50,MDA-MB-231,> 100 µM
same,CC50,RXF 393 [8],> 100 µM
same,CC50,UACC-257,> 100 µM
same,CC50,SK-MEL-5,> 100 µM
same,CC50,LOX IMVI [9],> 100 µM
same,CC50,SF-539,> 100 µM
same,CC50,HCT-116,> 100 µM
same,TGI,T47D,4.5 µM
same,TGI,SK-OV-3,7.64 µM
same,TGI,UACC-62,> 100 µM
same,TGI,MDA-MB-435,> 100 µM
same,TGI,Malme-3M,> 100 µM
same,TGI,LOX IMVI [10],> 100 µM
same,TGI,U-251 [11],> 100 µM
same,TGI,SW-620 [12],> 100 µM
same,TGI,EKVX,> 100 µM
same,TGI,K562 [13],> 100 µM
same,GI50,K562 [14],0.422 µM
same,growth at 10 µM,MOLT-4,13%
same,growth at 10 µM,SW-620 [15],29%
same,growth at 100 µM,K562 [16],11%
same,growth at 100 µM,U-251 [17],6%
c1ccc(Cn2cnc3ccc(-c4nc(-c5ccc6c(c5)ncn6C5CCCCC5)cn5ccnc45)cc32)cc1,TGI,RXF 393 [18],2.75 µM
same,TGI,786-0,> 100 µM
same,TGI,NCI/ADR-RES,5.43 µM
same,TGI,SF-295,2.98 µM
